The values below come from ChEMBL document CHEMBL1136357, “2-arylaminothiazoles as high-affinity corticotropin-releasing factor 1 receptor (CRF1R) antagonists: synthesis, binding studies and behavioral efficacy” (Bioorg Med Chem Lett, 2003).

Series [1] has as its target T1, Corticotropin-releasing factor receptor 1 (Homo sapiens, UniProt P34998).
T1 sequence (P34998 whole entry): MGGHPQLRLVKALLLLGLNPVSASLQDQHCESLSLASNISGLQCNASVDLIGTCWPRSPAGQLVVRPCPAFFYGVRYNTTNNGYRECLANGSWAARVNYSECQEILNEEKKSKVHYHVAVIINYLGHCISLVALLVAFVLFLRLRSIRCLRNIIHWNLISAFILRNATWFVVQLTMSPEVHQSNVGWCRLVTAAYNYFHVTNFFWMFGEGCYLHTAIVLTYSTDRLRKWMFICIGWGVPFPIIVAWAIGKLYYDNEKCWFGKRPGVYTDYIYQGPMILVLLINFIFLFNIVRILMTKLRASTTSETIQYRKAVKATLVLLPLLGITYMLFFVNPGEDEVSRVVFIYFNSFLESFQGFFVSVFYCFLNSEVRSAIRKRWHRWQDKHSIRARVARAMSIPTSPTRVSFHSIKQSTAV
As to the kind of experiment: Binding affinity by displacement of [125I]Tyr-o-CRF from human corticotropin releasing factor receptor 1 expressed in IMR-32 human neuroblastoma cell. A general note: Loss of bound radioactivity is the signal in a displacement assay; it reports binding, not function.

The nature of series [2]: Plasma clearance in rat after peroral administration at 10 mg/kg concentration. It is filed as ADME, organism-based. A digest of the protocol:
(§1)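 Rats were given the HCl salt at 10 mg/kg orally, and at 5 mg/kg intravenously in the same study. […] Half-life, clearance, volume of distribution and oral bioavailability (F) were derived from the same study.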

Series [3] in a line: Half-life in rat after peroral administration at 10 mg/kg concentration. In kind it is ADME, organism-based. As to conditions: in vivo. Put shortly: as §1
A short description of series [4]: Oral bioavailability in rat after peroral administration at 10 mg/kg. In kind it is ADME, organism-based. To be noted: in vivo. Put shortly:
as §1

Series [5] in a line: Oral bioavailability in rat after […]. It is filed as ADME, organism-based. To be noted: in vivo.
A short description of series [6]: Ratio in brain to that of rat plasma for 2 hr after peroral administration at 10 mg/kg. It is filed as ADME, organism-based. More on the design: dose 10 mg/kg, route oral. To be noted: po, read-out: B/P. Put shortly: as §1
Series [7] in a line: Ratio in brain to that of rat plasma for 2 hr after […]. It is filed as ADME, organism-based. More on the design: route oral. As to conditions: po, read-out: B/P.
The subject of series [8] is Rattus norvegicus. As to the kind of experiment: Area under curve in rat plasma for 0-4 hr after peroral administration at 10 mg/kg. In kind it is ADME, organism-based. Details: time < 4 hr, dose 10 mg/kg, route oral. To be noted: in vivo, po. Put shortly:
as §1

The subject of a further series is IMR-32. As to the kind of experiment: Compound was tested for its ability to inhibit CRF stimulatedcAMP production in IMR-32 cells. It is filed as functional, Homo sapiens.
The test system of series [9] is Rattus norvegicus. As to the kind of experiment: Volume distribution in rat after peroral administration at 10 mg/kg. In kind it is ADME, organism-based. Details: dose 10 mg/kg, route oral. To be noted: in vivo, po. A digest of the protocol:
as §1

The test system of series [10] is Rattus norvegicus. As to the kind of experiment: Volume distribution in rat after intravenous administration at 5 mg/kg. To be noted: in vivo.
A short description of series [11]: Half-life in rat after intravenous administration at 5 mg/kg concentration. To be noted: in vivo.
Series [12] is described as follows: Plasma clearance in rat after intravenous administration at 5 mg/kg concentration.
For series [13], the system named is Rattus norvegicus. Description: Area under curve in rat plasma for 0-4 hr after peroral administration at 10 mg/kg. As to conditions: in vivo, po.

By Ki is commonly meant the equilibrium dissociation constant of an inhibitor or competing ligand from its target. Low values mean a stronger hold on the target, high ones a looser hold on the target. As for `CCCN(Cc1sc(Nc2ccc(OC)cc2OC)nc1C(F)(F)F)CC1CC1`, the Ki in series [1] came to 5100 nM.

As for `CCCN(Cc1sc(Nc2ccc(C(C)C)cc2Br)nc1C(F)(F)F)CC1CC1`, the Ki in series [1] stood at 2900 nM. Against the preceding compound, the Ki is about 1.8-fold lower.

On to `CCCN(CC1CC1)C(=O)c1sc(Nc2c(Cl)cc(Cl)cc2Cl)nc1C`, for which affinity in [1] was put at a Ki of 360 nM. Against the preceding compound, the Ki is about 8.1-fold lower.

As to `CCCN(CC1CC1)C(=O)c1sc(Nc2c(Cl)cc(Cl)cc2Cl)nc1C(F)(F)F`, the affinity in series [1], expressed as Ki, was 31000 nM.

As for `CCCN(Cc1sc(Nc2c(CC)cccc2CC)nc1C(F)(F)F)CC1CC1`, the Ki in series [1] was more than 40000 nM.

In the case of `CCCN(Cc1sc(Nc2c(Cl)cc(C(F)(F)F)cc2Cl)nc1C(F)(F)F)CC1CC1`, affinity in [1] was put at a Ki of 28 nM.

For `CCCN(Cc1sc(Nc2c(C)cc(Cl)cc2Cl)nc1C(F)(F)F)CC1CC1`, in series [1], the Ki is 16 nM. This Ki lies about 1.8-fold lower than the previous one.

In turn, `CCN(CCOC)C(=O)c1sc(Nc2c(Cl)cc(Cl)cc2Cl)nc1C` displayed a Ki in series [1] of 16000 nM. This Ki is about 1000-fold higher than that of the compound before.

`CCCN(Cc1sc(Nc2c(C)cc(Cl)cc2C)nc1C(F)(F)F)CC1CC1` yielded a Ki in [1] of 73 nM.

With `CCCN(CCC)C(=O)c1sc(Nc2c(Cl)cc(Cl)cc2Cl)nc1C`, the Ki in [1] stood at 820 nM.

Broadly, the CL/F is clearance divided by bioavailability, as obtained after extravascular dosing. Broadly, the half-life is the time needed for the level to fall by half in the phase considered. The term bioavailability denotes dose-corrected exposure relative to a reference, in per cent. A low value points to poor availability. What is called AUC is the area under the concentration-time curve, a measure of exposure. Low values mean less exposure, high ones more exposure. One may read the Inhibition as how much of the control response was suppressed. By clearance is commonly meant the volume of plasma or blood freed of the substance per unit of time. A low value points to a low capacity for elimination. Regarding `CCCN(Cc1sc(Nc2c(Cl)cc(Cl)cc2Cl)nc1C(F)(F)F)CC1CC1`, the CL/F in series [2] turned out to be 16 mL/min/kg. Also, the half-life in [3] and in series [11] was 456 min in each case. For the same compound, the bioavailability in series [4] and in series [5] was 9% in each case. Further, the Kp at 2 h in series [6] and in [7] was 2 each time. Moreover, the AUC in the series with Rattus norvegicus [8] and in the series on Rattus norvegicus [13] was 1730 ng·h/mL throughout. This compound also had an Inhibition with IMR-32 of 90%. The Vd in the series on Rattus norvegicus [9] and in the series with Rattus norvegicus [10] was 1.1 L/kg each time. In addition, in series [12], the clearance was 16 mL/min/kg.

In series [1], `CCN(CC)C(=O)c1sc(Nc2c(Cl)cc(Cl)cc2Cl)nc1C` showed a Ki of 5000 nM.

On to `CCCN(Cc1sc(Nc2c(C)cc(C)cc2Cl)nc1C(F)(F)F)CC1CC1`, for which the Ki in series [1] came out at 23 nM.

In the case of `CCCN(Cc1sc(N(C)c2c(C)cc(C)cc2Cl)nc1C(F)(F)F)CC1CC1`, the Ki in series [1] was 100 nM.

In series [1], `CCCN(Cc1sc(Nc2c(C)cc(C)cc2C)nc1C(F)(F)F)CC1CC1` registered a Ki of 60 nM.

Consider `CCCN(Cc1sc(Nc2c(Br)cc(Br)cc2Br)nc1C(F)(F)F)CC1CC1`, for which the affinity in series [1], expressed as Ki, was 7.8 nM.

As for `CCCN(CC1CC1)c1nc(C)nc(Nc2c(Cl)cc(Cl)cc2Cl)c1Cl`, the Ki in series [1] was found to be 20 nM.

Compound `CCCN(Cc1sc(Nc2c(C)cc(C)cc2Br)nc1C(F)(F)F)CC1CC1` came in with a Ki in series [1] of 21 nM. This Ki and that of the compound before are within 1.5-fold of each other.

`CCCN(Cc1sc(N(CC)c2ccc(C(C)C)cc2Br)nc1C(F)(F)F)CC1CC1` gave a Ki in [1] of 56 nM.

In series [1], `COCCN(CCOC)C(=O)c1sc(Nc2c(Cl)cc(Cl)cc2Cl)nc1C` came in with a Ki of 51000 nM. Compared with the last compound, the Ki is about 910-fold higher.

In the case of `CCCN(Cc1sc(Nc2c(Br)cc(C)cc2Br)nc1C(F)(F)F)CC1CC1`, the Ki in series [1] was found to be 28 nM. Against the preceding compound, the Ki is about 1800-fold lower.

`CCCN(CC1CC1)C(=O)c1sc(Nc2c(Cl)cc(Cl)cc2Cl)nc1CC` came in with a Ki in [1] of 11000 nM.

For the compound `CCCN(Cc1sc(N(CC)c2c(C)cc(C)cc2Cl)nc1C(F)(F)F)CC1CC1`, the Ki in [1] was found to be 67 nM.
